Data from ChEMBL document CHEMBL3763062, “Conformational Analysis of the Host-Defense Peptides Pseudhymenochirin-1Pb and -2Pa and Design of Analogues with Insulin-Releasing Activities and Reduced Toxicities” (J Nat Prod, 2015).
Converted amounts (≈) assume the structure as drawn. Residues, ends and D or L forms follow the SMILES beside them.

Experiments:
MDA-MB-231 = test: Cytotoxicity against human MDA-MB-231 cells assessed as cell viability after 24 hrs by CellTiter-Glo luminescent assay; type: functional, cell-based; settings: MDA-MB-231, 24 h
Outline: (§1)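 Human tumour lines and HUVEC were cultured at 37 °C in medium with antibiotics. Cells were seeded at 5 × 10³ cells/well and exposed to peptides (10⁻⁶–10⁻⁴ M) in triplicate for 24 h at 37 °C. Viability was read as ATP luminescence. IC50 is the mean concentration giving 50% cell death over at least three independent experiments.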

HUVEC = test: Cytotoxicity against human HUVEC cells assessed as cell viability after 24 hrs by CellTiter-Glo luminescent assay; type: cell-based; outline: as §1
A549 = test: Cytotoxicity against human A549 cells assessed as cell viability after 24 hrs by CellTiter-Glo luminescent assay; type: functional, cell-based; settings: A549, 24 h; outline: as §1
[1] = Cytotoxicity against Swiss mouse RBC assessed as hemolytic activity […]; type: cell-based; settings: Erythrocyte
Outline: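 Erythrocytes came from male NIH Swiss mice and were exposed to peptides at 1.6 × 10⁻⁶ to […]. IC50 is the mean concentration producing 50% haemolysis.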

HT-29 = test: Cytotoxicity against human HT-29 cells assessed as cell viability after 24 hrs by CellTiter-Glo luminescent assay; type: functional, cell-based; settings: HT-29, 24 h; outline: as §1
[2] = Cytotoxicity in rat BRIN-BD11 cells assessed as LDH release at >= 1 uM after 20 mins by CytoTox96 assay; type: cell-based; settings: brin-bd11, 20 min
Outline: (§2)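 BRIN-BD11 monolayers were exposed to peptides (10⁻¹¹ to 3 × 10⁻⁶ M; n = 6) for 20 min at 37 °C in KRB buffer with 5.6 mM glucose. LDH in the supernatant was quantified by a colorimetric kit and compared with 5.6 mM glucose alone.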

[3] = Induction of insulin release in rat BRIN-BD11 cells at […] after 20 mins measured per 10^6 cells by radioimmunoassay in presence of 5.6 mM glucose (reference value: 0.97 to 1.05 ng); type: functional
[4] = (§3) Induction of insulin release in rat BRIN-BD11 cells after 20 mins by radioimmunoassay in presence of 5.6 mM glucose; type: functional; settings: BRIN-BD11, 20 min, read-out: MEC
Outline: (§4)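 BRIN-BD11 cells were seeded and allowed to attach overnight at 37 °C. They were then incubated 20 min at 37 °C with peptides (10⁻¹¹ to 3 × 10⁻⁶ M; n = 8) in KRB buffer with 5.6 mM glucose. Supernatant insulin was measured by radioimmunoassay, expressed as ng/10⁶ cells/20 min, and compared with 5.6 mM glucose alone.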

BRIN-BD11 = test: as §3; type: functional; outline: as §4
[5] = system: Staphylococcus epidermidis; test: Antibacterial activity against Staphylococcus epidermidis ATCC 12228 by microdilution method; type: functional
Outline: (§5)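 Reference ATCC strains tested. The MIC was determined by standard broth microdilution in three independent experiments.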

Pseudomonas aeruginosa = test: Antibacterial activity against Pseudomonas aeruginosa ATCC 27853 by microdilution method; type: functional; outline: as §5
Escherichia coli = test: Antibacterial activity against Escherichia coli ATCC 25922 by microdilution method; type: functional; outline: as §5
[6] = Cytotoxicity in rat BRIN-BD11 cells assessed as LDH release at >1 uM after 20 mins by CytoTox96 assay; type: cell-based; settings: brin-bd11, 20 min; outline: as §2
Staphylococcus aureus = test: Antibacterial activity against Staphylococcus aureus ATCC 25923 by microdilution method; type: functional; outline: as §5
[7] = Induction of insulin release in rat BRIN-BD11 cells at 3 uM after 20 mins in presence of 5.6 mM glucose by radioimmunoassay relative to control; type: functional; outline: as §4
[8] = Cytotoxicity in rat BRIN-BD11 cells assessed as LDH release at 1 or 3 uM after 20 mins by CytoTox96 assay; type: cell-based; settings: brin-bd11, 20 min; outline: as §2

| Compound | IC50 (MDA-MB-231) [µM] | IC50 (HUVEC) [µM] | IC50 (A549) [µM] | IC50 [1] [µM] | IC50 (HT-29) [µM] | Activity [2] | Activity [3] [ng] | minimal effective concentration [4] [µM] | Activity (BRIN-BD11) | MIC [5] [µM] | MIC (Pseudomonas aeruginosa) [µM] | MIC (Escherichia coli) [µM] | Activity [6] | MIC (Staphylococcus aureus) [µM] | Activity [7] [%] | Activity [8] |
| --- | --- | --- | --- | --- | --- | --- | --- | --- | --- | --- | --- | --- | --- | --- | --- | --- |
| H-GIFPIFAKLLGKVIKVASSLISKGRTK-OH [listing 1 of 2 here] | 4.3 | 5 | 2.5 | 4 | 5.6 | Toxic | – | – | – | – | – | – | – | – | – | – |
| C[C@H](N)C(=O)O [ALANINE] | – | – | – | – | – | – | 4.2 | – | – | – | – | – | – | – | – | – |
| CC[C@H](C)[C@H](N)C(=O)N[C@@H](CCCCN)C(=O)N[C@H](C(=O)N1CCC[C@H]1C(=O)N[C@@H](CO)C(=O)N[C@@H](Cc1ccccc1)C(=O)N[C@@H](Cc1ccccc1)C(=O)N[C@@H](CCCNC(=N)N)C(=O)N[C@@H](CC(N)=O)C(=O)N[C@H](C(=O)N[C@@H](CC(C)C)C(=O)N[C@@H](CCCCN)C(=O)N[C@@H](CCCCN)C(=O)N[C@H](C(=O)NCC(=O)N[C@@H](CCCCN)C(=O)N[C@H](CCCCN)C(=O)N[C@@H](C)C(=O)N[C@H](C(=O)N[C@@H](CO)C(=O)N[C@@H](CC(C)C)C(=O)N[C@H](C(=O)N[C@@H](C)C(=O)NCC(=O)N[C@@H](C)C(=O)N[C@@H](CC(C)C)C(=O)N[C@@H](CCCCN)C(=O)N[C@@H](CCC(N)=O)C(=O)N[C@@H](CO)C(=O)O)[C@@H](C)CC)C(C)C)C(C)C)[C@@H](C)CC)[C@@H](C)CC | 3.6 | 5 | 2.1 | 19 | 11 | Toxic | – | 0.0003 | – | – | – | – | – | – | – | – |
| CC[C@H](C)[C@H](N)C(=O)N[C@@H](CCCCN)C(=O)N[C@H](C(=O)N1CCC[C@H]1C(=O)N[C@@H](CO)C(=O)N[C@@H](Cc1ccccc1)C(=O)N[C@@H](Cc1ccccc1)C(=O)N[C@@H](CCCNC(=N)N)C(=O)N[C@@H](CC(N)=O)C(=O)N[C@H](C(=O)N[C@@H](CC(C)C)C(=O)N[C@@H](CCCCN)C(=O)N[C@@H](CCCCN)C(=O)N[C@H](C(=O)NCC(=O)N[C@@H](CCCCN)C(=O)N[C@@H](CCC(=O)O)C(=O)N[C@@H](C)C(=O)N[C@H](C(=O)N[C@@H](CO)C(=O)N[C@@H](CC(C)C)C(=O)N[C@H](C(=O)N[C@@H](C)C(=O)NCC(=O)N[C@@H](C)C(=O)N[C@@H](CC(C)C)C(=O)N[C@@H](CCCCN)C(=O)N[C@@H](CCC(N)=O)C(=O)N[C@@H](CO)C(=O)O)[C@@H](C)CC)C(C)C)C(C)C)[C@@H](C)CC)[C@@H](C)CC | 6.6 | 5.6 | 2.5 | 30 | 9.5 | – | – | 0.0001 | Dose-dependent effect | 2.5 (≈ 7.89 µg/mL) | 20 (≈ 63.1 µg/mL) | 10 (≈ 31.6 µg/mL) | Toxic | 5 (≈ 15.8 µg/mL) | 530 | – |
| CC[C@H](C)[C@H](N)C(=O)N[C@@H](CCCCN)C(=O)N[C@H](C(=O)N1CCC[C@H]1C(=O)N[C@@H](CO)C(=O)N[C@@H](Cc1ccccc1)C(=O)N[C@@H](Cc1ccccc1)C(=O)N[C@H](CCCNC(=N)N)C(=O)N[C@@H](CC(N)=O)C(=O)N[C@H](C(=O)N[C@@H](CC(C)C)C(=O)N[C@@H](CCCCN)C(=O)N[C@@H](CCCCN)C(=O)N[C@H](C(=O)NCC(=O)N[C@@H](CCCCN)C(=O)N[C@@H](CCC(=O)O)C(=O)N[C@@H](C)C(=O)N[C@H](C(=O)N[C@@H](CO)C(=O)N[C@@H](CC(C)C)C(=O)N[C@H](C(=O)N[C@@H](C)C(=O)NCC(=O)N[C@@H](C)C(=O)N[C@@H](CC(C)C)C(=O)N[C@@H](CCCCN)C(=O)N[C@@H](CCC(N)=O)C(=O)N[C@@H](CO)C(=O)O)[C@@H](C)CC)C(C)C)C(C)C)[C@@H](C)CC)[C@@H](C)CC | 20 | 27 | 7.2 | > 100 | 35 | – | – | 0.0003 | – | 40 (≈ 126 µg/mL) | 10 (≈ 31.6 µg/mL) | 2.5 (≈ 7.89 µg/mL) | – | 80 (≈ 253 µg/mL) | 190 | Non-toxic |
| H-GIFPIFAKLLGKVIKVASSLISKGRTK-OH [listing 2 of 2 here] | – | – | – | – | – | – | – | 0.001 | – | – | – | – | – | – | – | – |
| CC[C@H](C)[C@H](NC(=O)CN)C(=O)N[C@@H](Cc1ccccc1)C(=O)N1CCC[C@H]1C(=O)N[C@H](C(=O)N[C@@H](Cc1ccccc1)C(=O)N[C@@H](C)C(=O)N[C@@H](CCCCN)C(=O)N[C@@H](CC(C)C)C(=O)N[C@@H](CC(C)C)C(=O)NCC(=O)N[C@@H](CCCCN)C(=O)N[C@H](C(=O)N[C@H](C(=O)N[C@@H](CCCCN)C(=O)N[C@H](C(=O)N[C@@H](C)C(=O)N[C@@H](CO)C(=O)N[C@@H](CO)C(=O)N[C@@H](CC(C)C)C(=O)N[C@H](C(=O)N[C@@H](CO)C(=O)N[C@@H](CCCCN)C(=O)NCC(=O)N[C@@H](CCCNC(=N)N)C(=O)NC(C(=O)N[C@@H](CCC(=O)O)C(=O)O)[C@@H](C)O)[C@@H](C)CC)C(C)C)[C@@H](C)CC)C(C)C)[C@@H](C)CC (some centres not stated) (HELM PEPTIDE1{G.I.F.P.I.F.A.K.L.L.G.K.V.I.K.V.A.S.S.L.I.S.K.G.R.[C[C@@H](O)C(N[*:1])C(=O)[*:2]].E}$$$$V2.0) | 6.2 | 68 | 6 | 7 | 12 | – | – | 0.0001 | – | 5 (≈ 14.4 µg/mL) | 80 (≈ 230 µg/mL) | 80 (≈ 230 µg/mL) | Toxic | 5 (≈ 14.4 µg/mL) | 700 | – |
